Test results reported in ChEMBL document CHEMBL4680154, “The optimization of xanthine derivatives leading to HBK001 hydrochloride as a potent dual ligand targeting DPP-IV and GPR119” (Eur J Med Chem, 2020).
Values after ≈ are worked out from the molar mass of the structure shown.

Assays:
[1] = target: T1, Glucose-dependent insulinotropic receptor (Homo sapiens, UniProt Q8TDV5); test: Agonist activity at CREB-LBD and Gal4-DBD fused recombinant human GPR119 expressed in HEK293 cells by firefly luciferase assay; assay type: functional, cell-based
T1 sequence (Q8TDV5 whole entry): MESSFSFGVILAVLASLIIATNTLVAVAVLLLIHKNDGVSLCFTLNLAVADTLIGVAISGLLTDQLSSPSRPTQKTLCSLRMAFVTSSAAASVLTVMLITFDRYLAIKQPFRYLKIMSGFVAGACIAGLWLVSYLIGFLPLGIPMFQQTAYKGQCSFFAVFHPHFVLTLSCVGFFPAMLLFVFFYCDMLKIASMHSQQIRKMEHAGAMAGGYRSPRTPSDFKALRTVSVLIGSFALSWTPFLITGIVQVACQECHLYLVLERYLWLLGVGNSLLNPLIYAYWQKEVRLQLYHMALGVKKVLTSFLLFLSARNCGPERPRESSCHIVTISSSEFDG
How it was run: (§1)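 HEK293 cells transiently transfected with human GPR119, a Gal4-DBD/CREB-LBD fusion and a Gal4 UAS-driven luciferase reporter, then treated with compound (DMSO vehicle). Firefly luciferase luminescence read. Activation fold = compound/vehicle, expressed as percent of the AR231453 activation fold. EC50 obtained by curve fitting.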

[2] = Metabolic stability in Sprague-Dawley rat hepatocytes assessed as parent compound remaining incubated for 30 mins by LC-MS/MS analysis; assay type: ADME, cell-based, Hepatocyte; conditions: read-out: Stabilty
How it was run: (§2)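 Hepatocytes from male ICR/CD-1 mice, male Sprague-Dawley rats, or mixed human donors. Parent compound measured after 30 min incubation and normalised to the time-zero concentration.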

[3] = Metabolic stability in ICR/CD-1 mouse hepatocytes assessed as parent compound remaining incubated for 30 mins by LC-MS/MS analysis; assay type: ADME, cell-based, Hepatocyte; conditions: read-out: Stabilty; how it was run: as §2
[4] = target: T2, Glucose-dependent insulinotropic receptor (Homo sapiens) (UniProt Q8TDV5); test: Agonist activity at CREB-LBD and Gal4-DBD fused recombinant human GPR119 expressed in HEK293 cells at 1 uM by firefly luciferase assay relative to AR231453; assay type: functional, cell-based; how it was run: as §1
T2 sequence (whole entry): T1 sequence (Q8TDV5 whole entry)

Vero = test: Cytotoxicity against African green monkey Vero cells incubated for 48 hrs by MTT assay; conditions: Chlorocebus sabaeus
[5] = Metabolic stability in human hepatocytes assessed as parent compound remaining incubated for 30 mins by LC-MS/MS analysis; assay type: ADME, cell-based, Hepatocyte; conditions: read-out: Stabilty; how it was run: as §2
DPP8/9 = DPP8/9 (Homo sapiens, UniProt Q6V1X1+Q86TI2); test: Inhibition of recombinant human DPP8/9 expressed in Rosetta cells at 10 uM using Gly-Pro-p-nitroanilide as substrate incubated for 1 hr relative to control; conditions: probe Gly-Pro-p-nitroanilide
[6] = AUC(0 to infinity) in ICR mouse plasma at 2 mg/kg, iv measured up to 24 hrs; assay type: ADME, organism-based; design: route intravenous, dose 2 mg/kg, time <=24
How it was run: (§3)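 Male ICR mice (26–27 g), three per route. Oral dose given as a 2 mg/mL suspension in 0.5% carboxymethyl cellulose; intravenous dose as 0.4 mg/mL in 30% SBECD with 1 mol/L HCl. Blood taken at 5, 15, 30 min and 1, 2, 4, 7, 24 h; plasma stored at -80 °C. Non-compartmental analysis; F = (AUCpo×dose iv)/(AUCiv×dose po).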

[7] = Elimination half-life in Sprague-Dawley rat plasma at 30 mg/kg, po measured up to 24 hrs; assay type: ADME, organism-based; conditions: read-out: beta t1/2 (converted)
How it was run: (§4)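 Male SD rats (180–200 g), three per route, dosed as free base content. Oral formulation in 0.5% carboxymethyl cellulose; intravenous formulation in normal saline. Sampling at 5, 15, 30 min and 1, 1.5, 2, 4, 6, 8, 12, 24 h; plasma kept at -80 °C. Non-compartmental parameters; F = (AUCpo×dose iv)/(AUCiv×dose po).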

[8] = Mean residence time (0 to infinity) in Sprague-Dawley rat at 30 mg/kg, po measured up to 24 hrs; assay type: ADME, organism-based; conditions: in vivo; how it was run: as §4
[9] = AUC(0 to t) in ICR mouse plasma at 2 mg/kg, iv measured up to 24 hrs; assay type: ADME, organism-based; design: route intravenous, dose 2 mg/kg, time <=24; how it was run: as §3
[10] = AUC(0 to infinity) in ICR mouse plasma at 20 mg/kg, po measured up to 24 hrs; assay type: ADME, organism-based; design: route oral, dose 20 mg/kg, time <=24; how it was run: as §3
[11] = Oral bioavailability in Sprague-Dawley rat at 30 mg/kg; assay type: ADME, organism-based; conditions: in vivo; how it was run: as §4
[12] = Mean residence time (0 to infinity) in ICR mouse at 2 mg/kg, iv measured up to 24 hrs; assay type: ADME, organism-based; conditions: in vivo; how it was run: as §3
[13] = Cmax in ICR mouse plasma at 20 mg/kg, po measured up to 24 hrs; assay type: ADME, organism-based; design: route oral, dose 20 mg/kg, time <=24; how it was run: as §3
[14] = AUC(0 to infinity) in Sprague-Dawley rat plasma at 30 mg/kg, po measured up to 24 hrs; assay type: ADME, organism-based; design: route oral, dose 30 mg/kg, time <=24; how it was run: as §4
[15] = Elimination half life in ICR mouse plasma at 20 mg/kg, po measured up to 24 hrs; assay type: ADME, organism-based; conditions: read-out: beta t1/2 (converted); how it was run: as §3
[16] = Tmax in ICR mouse plasma at 20 mg/kg, po measured up to 24 hrs; assay type: ADME, organism-based; how it was run: as §3
[17] = Elimination half life in ICR mouse plasma at 2 mg/kg, iv measured up to 24 hrs; assay type: ADME, organism-based; conditions: read-out: beta t1/2 (converted); how it was run: as §3
[18] = AUC(0 to t) in Sprague-Dawley rat plasma at 30 mg/kg, po measured up to 24 hrs; assay type: ADME, organism-based; design: route oral, dose 30 mg/kg, time <=24; how it was run: as §4
[19] = Cmax in Sprague-Dawley rat plasma at 30 mg/kg, po measured up to 24 hrs; assay type: ADME, organism-based; design: route oral, dose 30 mg/kg, time <=24; how it was run: as §4
[20] = Tmax in Sprague-Dawley rat plasma at 30 mg/kg, po measured up to 24 hrs; assay type: ADME, organism-based; how it was run: as §4
[21] = Mean residence time (0 to infinity) in ICR mouse at 20 mg/kg, po measured up to 24 hrs; assay type: ADME, organism-based; conditions: in vivo; how it was run: as §3
[22] = Cmax in ICR mouse plasma at 2 mg/kg, iv measured up to 24 hrs; assay type: ADME, organism-based; design: route intravenous, dose 2 mg/kg, time <=24; how it was run: as §3
[23] = Oral bioavailability in ICR mouse at 20 mg/kg; assay type: ADME, organism-based; conditions: in vivo; how it was run: as §3
[24] = AUC(0 to t) in ICR mouse plasma at 20 mg/kg, po measured up to 24 hrs; assay type: ADME, organism-based; design: route oral, dose 20 mg/kg, time <=24; how it was run: as §3
Mus musculus = test: Antidiabetic activity in ICR mouse assessed as reduction in blood glucose AUC at 10 mg/kg, po administered as single dose followed by glucose challenge measured upto 120 mins by OGTT relative to control; assay type: functional; design: scale not given: the % may be the effect or the level left; conditions: time min <=120
How it was run: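 ICR mice were fasted overnight and dosed by oral gavage, with distilled water as vehicle, before an oral glucose load of 2 g/kg. Tail-tip blood was sampled at 0, 30, 60 and 120 min and glucose measured by the glucose oxidase method. AUC was compared with the vehicle group. n = 10 per group, mean ± SEM.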

Activity ([4]; filed as agonist)	inhibition at 1 h, 10 µM (DPP8/9)	Structure (SMILES)	EC50 [1]	remaining at 0.5 h [2]	remaining at 0.5 h [3]	IC50 (Vero)	remaining at 0.5 h [5]	other results
80%	3.3%	CC#CCn1c(N2CCC[C@@H](N)C2)nc2c1c(=O)n(CCCN1CCC(c3ncc(-c4ccccc4)o3)CC1)c(=O)n2C	0.83 µM					
81%	1.6%	CC#CCn1c(N2CCC[C@@H](N)C2)nc2c1c(=O)n(CCCN1CCN(c3nc(-c4ccccc4)ns3)CC1)c(=O)n2C	1.93 µM					
	7.3%	CC#CCn1c(N2CCC[C@@H](N)C2)nc2c1c(=O)n(CCCN1CCN(c3nnc(-c4ccccc4)[nH]3)CC1)c(=O)n2C						Activity [4]: 38%
42%	15.4%	CC#CCn1c(N2CCC[C@@H](N)C2)nc2c1c(=O)n(CCCN1CCN(c3cc(C)nn3-c3ccccc3)CC1)c(=O)n2C						
83%	2.2%	CC#CCn1c(N2CCC[C@@H](N)C2)nc2c1c(=O)n(CCCN1CCC(c3nc(-c4ccccc4)cs3)CC1)c(=O)n2C	3.13 µM					
84%		CC#CCn1c(N2CCC[C@@H](N)C2)nc2c1c(=O)n(CCCN1CCN(c3ncc(CCC)cn3)CC1)c(=O)n2C	1.85 µM					

Second part, the molecule before the results:

Structure (SMILES)	Activity ([4]; filed as agonist)	inhibition at 1 h, 10 µM (DPP8/9)	EC50 [1]	remaining at 0.5 h [2]	remaining at 0.5 h [3]	IC50 (Vero)	remaining at 0.5 h [5]	other results
CC#CCn1c(N2CCC[C@@H](N)C2)nc2c1c(=O)n(CCCN1CCN(c3noc(-c4ccccc4)n3)CC1)c(=O)n2C	89%		1.45 µM	25%	24.2%	8.7 µg/mL (≈ 14.8 µM)	82%	
CC#CCn1c(N2CCC[C@@H](N)C2)nc2c1c(=O)n(CCCN1CCC(n3cc(-c4ccccc4)nn3)CC1)c(=O)n2C	47%	0%		19.7%	21%	25.9 µg/mL (≈ 44.3 µM)	68.1%	
CC#CCn1c(N2CCC[C@@H](N)C2)nc2c1c(=O)n(CCCN1CCN(c3nc(-c4ccccc4)no3)CC1)c(=O)n2C		0%	1.4 µM	23.8%	32%	46.6 µg/mL (≈ 79.4 µM)	101%	AUC(0-inf) [6]: 261 ng·h/mL; half-life [7]: 1.11 h; MRT inf [8]: 2.11 h; AUC(0-t) at 24 h [9]: 257 ng·h/mL; AUC(0-inf) [10]: 318 ng·h/mL; bioavailability [11]: 31.8%; MRT inf [12]: 0.76 h; Cmax [13]: 213 ng/mL; AUC(0-inf) [14]: 502 ng·h/mL; half-life [15]: 1.06 h; Tmax [16]: 0.42 h; half-life [17]: 1.64 h; AUC(0-t) at 24 h [18]: 468 ng·h/mL; Cmax [19]: 192 ng/mL; Tmax [20]: 1.17 h; MRT inf [21]: 1.22 h; Cmax [22]: 850 ng/mL; bioavailability [23]: 12.2%; AUC(0-t) at 24 h [24]: 308 ng·h/mL
COc1c(Nc2ccc(S(C)(=O)=O)nc2C)ncnc1OC1CCN(C(=O)OC(C)C)CC1 [ADP-597]								Activity (Mus musculus): 19.9%
CC#CCn1c(N2CCC[C@@H](N)C2)nc2c1c(=O)n(CCCN1CCC(c3nc(-c4ccccc4)c[nH]3)CC1)c(=O)n2C	65%	5.1%	0.6 µM	21.7%	69.4%	35.2 µg/mL (≈ 60.3 µM)	84%	
CC#CCn1c(N2CCC[C@@H](N)C2)nc2c1c(=O)n(CCCN1CCN(c3nc(-c4ccccc4)cs3)CC1)c(=O)n2C	56%	0%	0.65 µM	39.6%	68.3%	4.3 µg/mL (≈ 7.15 µM)	91.5%	
